The species named for test [1] is Rattus norvegicus. The experiment in a line: Saluretic activity in the rat measured as concentration of chloride in urine. Format: functional. An outline of the steps: (§1)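 Rats deprived of food 24 h, water ad libitum, dosed 50 mg/kg by stomach tube as suspension in 2% starch, no extra water load. Groups of three in diuresis funnels; urine over first 5 h collected. Na⁺ and K⁺ by flame photometry, Cl⁻ argentometrically; expressed as mequiv/kg.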

The species entered for test [2] is Rattus norvegicus. The experiment in a line: Diuretic activity in the rats, determined by a modified Lipschitz test. The test is classed as functional, Urine. An outline of the steps: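 Modified Lipschitz test: rats deprived of water 24 h, grouped in threes of similar weight in diuresis funnels. Oral dose of 50 mg/kg, suspended in 2% starch solution, by stomach tube.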

The nature of test [3]: It is the ratio, measured as saluretic activity in the dog as concentration of Cl- in urinary excretion (dose 1.56 mg/Kg, po) to that of (Na+)+(K+). Format: functional, Urine. An outline of the steps:
(§2)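 Trained male beagles, fasted 24 h with tap water ad libitum. Bladder emptied by catheter, then 20 mL/kg tap water by stomach tube, with 4 mL/kg water at each hourly catheterization up to 8 h. The first 2 h of urine served as control. Oral dosing came after the second catheterization, and 1–6 h urine was pooled. Na⁺ and K⁺ were measured by flame photometry, Cl⁻ argentometrically, in mequiv/kg.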

Test [4] relates to Canis familiaris. The experiment in a line: Diuretic activity in the dog (2 animals/dose) at (dose 1.56 mg/Kg), when administered perorally. The test is classed as functional, Canis lupus familiaris, Urine. An outline of the steps: as §2
Test [5] is filed under the species Rattus norvegicus. The experiment in a line: Saluretic activity in the rat measured as concentration of K+ in urine. Format: functional. An outline of the steps:
as §1

The species entered for test [6] is Rattus norvegicus. The experiment in a line: Saluretic activity in the rat measured as concentration of Na+ in urine. Format: functional. An outline of the steps:
as §1

Test [7] concerns Canis familiaris. The test is described as follows: Saluretic activity in the dog measured as concentration of Cl - in urinary excretion (2 animals/dose) at (dose 1.56 mg/Kg, po). Format: functional, Canis lupus familiaris, Urine. An outline of the steps:
(§3)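 Male beagles trained to the procedures, food withdrawn 24 h before, tap water ad libitum. Bladder emptied by catheter, then 20 mL/kg tap water by stomach tube, plus 4 mL/kg orally at each hourly catheterization up to 8 h. The first 2 h of urine served as control. Compound given orally after the second catheterization. Urine from 1–6 h post-dose pooled; Na⁺ and K⁺ by flame photometry, Cl⁻ argentometrically, in mequiv/kg.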

Test [8] is described as follows: It is the ratio, measured as saluretic activity in the dog as concentration of Na+ in urinary excretion (dose 1.56 mg/Kg, po) to that of K. Format: functional, Urine. An outline of the steps: as §2
Test [9] concerns Canis familiaris. The experiment in a line: Saluretic activity in the dog measured as concentration of Na+ in urinary excretion (2 animals/dose) at (dose 1.56 mg/Kg, po). The test is classed as functional, Canis lupus familiaris, Urine. An outline of the steps: (§4)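 Male beagles trained to rest on a table and to accept stomach tube and catheter. Food withdrawn 24 h before, tap water ad libitum. Bladder emptied by catheter, then 20 mL/kg tap water by stomach tube. Catheterized hourly up to 8 h with 4 mL/kg water orally each time; first 2 h urine served as control. Oral dosing after second catheterization. Pooled 1–6 h urine; Na⁺/K⁺ by flame photometry, Cl⁻ argentometrically.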

Test [10] deals with Canis familiaris. The test is described as follows: Saluretic activity in the dog measured as concentration of K+ in urinary excretion (2 animals/dose) (dose 1.56 mg/kg, p.o.). Format: functional, Canis lupus familiaris, Urine. The settings on record: route oral. An outline of the steps:
as §3

Test [11] deals with Canis familiaris. The experiment in a line: Saluretic activity in the dog measured as concentration of K+ in urinary excretion (2 animals/dose) at (dose 0.1 mg/Kg, po). The test is classed as functional, Canis lupus familiaris, Urine. An outline of the steps:
as §3

Test [12] concerns Canis familiaris. The experiment in a line: Diuretic activity in the dog (2 animals/dose) at (dose 0.1 mg/Kg), when administered perorally. Format: functional, Canis lupus familiaris, Urine. An outline of the steps: as §2
The nature of test [13]: It is the ratio, measured as saluretic activity in the dog as concentration of Na+ in urinary excretion (dose 0.1 mg/Kg, po) to that of K. Format: functional, Urine. An outline of the steps:
as §2

For test [14], the system named is Canis familiaris. The test is described as follows: Saluretic activity in the dog measured as concentration of Cl - in urinary excretion (2 animals/dose) at (dose 0.1 mg/Kg, po). The test is classed as functional, Canis lupus familiaris, Urine. An outline of the steps: as §3
The subject of test [15] is Canis familiaris. The test is described as follows: Salidiuretic activity on the basis of the 1.56 mg/Kg po dog assay; compound was highly active. Format: functional, organism-based. To be noted: Canis lupus familiaris; Urine.
Test [16] deals with Canis familiaris. The test is described as follows: Saluretic activity in the dog measured as concentration of K+ in urinary excretion (2 animals/dose) at (dose 1.56 mg/Kg, po). The test is classed as functional, Canis lupus familiaris, Urine. An outline of the steps:
as §4

Test [17] deals with Rattus norvegicus. The experiment in a line: Salidiuretic activity on the basis of the 50 mg/kg po rat assay; compound was highly active. Format: functional, organism-based. Further details: dose 50 mg/kg. The settings on record: Urine.
Test [18] can be described thus: It is the ratio, measured as saluretic activity in the dog as concentration of Cl- in urinary excretion (dose 0.1 mg/Kg, po) to that of (Na+)+(K+). Format: functional, Urine. An outline of the steps:
as §2

Test [19] has as its system Canis familiaris. The test is described as follows: Saluretic activity in the dog measured as concentration of Na+ in urinary excretion (2 animals/dose) at (dose 0.1 mg/Kg, po). Format: functional, Canis lupus familiaris, Urine. An outline of the steps:
as §4

From ChEMBL document CHEMBL1122273, “5-sulfamoylorthanilic acids, a sulfonamide series with salidiuretic activity” (J Med Chem, 1983) come the findings set out here.

Molecules are shown by their SMILES. Calls of active or inactive are those of the source. The calls are words filed in the database; no cut-off is given here.

With `CCCC[S+]([O-])c1cc(NCc2ccco2)c(S(=O)(=O)[O-])cc1S(N)(=O)=O.[Na+]` (stereo not drawn), the Saluretic activity amounted to 1.4 m equiv 5hr-1 kg-1 in the test listed under Rattus norvegicus [1], 1 m equiv 5hr-1 kg-1 in the test listed under Rattus norvegicus [5], 0.9 m equiv 5hr-1 kg-1 in the test listed under Rattus norvegicus [6] and 0.89 m equiv 6hr-1 kg-1 in the test with Canis familiaris [9]. Moreover, the Diuretic activity in the test listed under Rattus norvegicus [2] is 1 mL/kg; in the test with Canis familiaris [4], 34.9 ml kg-1 6hr-1. Further, the Ratio in test [3] is reported as 1; in [8], 3. Besides, the Saldiuretic activity in the test on Canis familiaris [7] is recorded as 1.43 m equiv 6hr-1 kg-1; in the test with Canis familiaris [10], 0.35 (m equiv) 6hr-1 kg-1.

With `NS(=O)(=O)c1cc(S(=O)(=O)[O-])c(NCc2cccs2)cc1S(=O)(=O)C1CCCCC1.[Na+]`, the Saluretic activity turned out to be 8.7 m equiv 5hr-1 kg-1 in the test filed under Rattus norvegicus [1]; 2.2 m equiv 5hr-1 kg-1 in the test filed under Rattus norvegicus [5]; 7.3 m equiv 5hr-1 kg-1 in the test filed under Rattus norvegicus [6]; 1.05 m equiv 6hr-1 kg-1 with Canis familiaris [16]; 5.4 m equiv 6hr-1 kg-1 in the test on Canis familiaris [9]; 3.18 m equiv 6hr-1 kg-1 in the test on Canis familiaris [19]. For the same compound, the values for the Saldiuretic activity with Canis familiaris [11], in the test with Canis familiaris [14] and in the test on Canis familiaris [7] were 0.41 m equiv 6hr-1 kg-1, 3.54 m equiv 6hr-1 kg-1 and 6.39 m equiv 6hr-1 kg-1, respectively. In addition, the Diuretic activity in the test listed under Rattus norvegicus [2] stood at 4 mL/kg; in the test with Canis familiaris [12], 47.4 ml kg-1 6hr-1; in the test on Canis familiaris [4], 66.7 ml kg-1 6hr-1. Besides, the Ratio in test [3] stood at 1; in [13], 7.7; in test [8], 5.1; in [18] it was 1. Also, the Saldiuretic activity entry with Canis familiaris [15] and in the test with Rattus norvegicus [17] was “Active” in each case.
